TMEM16A act – TMEM16A chloride channel activators or potentiators, primary screen, cell-based, HTS; AID 623877, 2012; B-score at 10 µM; 340,000 compounds, 0.3% hits; Anoctamin-1 (Mus musculus), Q8BHY3; HEK293 TMEM16A/YFP-H148Q/I152L, iodide quench fluorescence; active compounds read low;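 active = fluorescence-ratio B-score plate-corrected deviation score at least 3 library SD below zero, with starting fluorescence score within 5 deviations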;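 note: channel opened by trigger with iodide after compound preincubation; score built on the fluorescence ratio of max minus min over baseline; more negative score means more quench and so TMEM16A activation or potentiation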
DAGLB inh – DAGLB lipase inhibitors, primary screen, biochemical, fluorescence, HTS; inhibition, % at 5.17 µM; 340,000 compounds, 0.059% hits; HEK293T DAGLB membrane lysate, EnzChek fluorogenic substrate; AID 504411, 2011; in the data active = inhibition above about 34%
Target sequence (Q8NCG7 whole entry, looked up): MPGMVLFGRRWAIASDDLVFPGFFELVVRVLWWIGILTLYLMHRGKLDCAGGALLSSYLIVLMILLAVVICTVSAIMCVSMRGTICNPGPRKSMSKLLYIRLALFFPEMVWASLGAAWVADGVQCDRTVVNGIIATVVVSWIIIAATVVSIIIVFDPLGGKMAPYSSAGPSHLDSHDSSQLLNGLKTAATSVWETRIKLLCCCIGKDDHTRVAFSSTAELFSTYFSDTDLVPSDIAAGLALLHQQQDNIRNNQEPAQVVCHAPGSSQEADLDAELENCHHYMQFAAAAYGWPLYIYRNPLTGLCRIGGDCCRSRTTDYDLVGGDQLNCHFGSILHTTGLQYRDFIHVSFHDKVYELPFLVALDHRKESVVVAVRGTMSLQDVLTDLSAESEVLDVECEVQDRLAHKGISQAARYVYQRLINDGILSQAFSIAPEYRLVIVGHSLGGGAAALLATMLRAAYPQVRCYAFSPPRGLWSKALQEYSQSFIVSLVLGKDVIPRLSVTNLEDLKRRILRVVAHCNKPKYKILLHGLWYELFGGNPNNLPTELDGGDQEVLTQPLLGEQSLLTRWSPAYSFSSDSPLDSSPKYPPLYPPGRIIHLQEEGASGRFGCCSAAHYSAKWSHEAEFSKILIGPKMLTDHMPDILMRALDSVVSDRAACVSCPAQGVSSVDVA
ANO1 block – TMEM16A chloride channel inhibitors, primary screen, cell-based, HTS | HEK293 TMEM16A/YFP iodide influx fluorescence, ionomycin | normalized B-score (activity score, 25-100; higher = stronger inhibition) at 10 µM | 310,000 compounds, 1.2% hits;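 active = ratio plate-corrected score three or more library SD toward inhibition, starting fluorescence score within five deviations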;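 note: score derived from kinetic fluorescence span divided by baseline fluorescence per well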
MT1-MMP act inh – blockers of MT1-MMP proenzyme processing, primary screen, HT1080 RFP-PRO-GFP cells, GFP/RFP fluorescence | Matrix metalloproteinase-14 (Homo sapiens), P50281 | GFP/RFP ratio fluorescence, overnight; percent of plate control window, DMSO zero | GFP/RFP ratio change, % at 20 µM | 360,000 compounds, 0.061% hits | AID 651647, 2012;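 active = GFP/RFP ratio change of at least 30% with cell ATP level not reduced by more than half and red fluorescence within 50% of control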
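system = RFP-PRO-GFP reporter HT1080 cells | dosing = 20 µM single dose, 1% DMSO | timing = overnight cell settling, then overnight compound exposure, 37 °C, 5% CO2 | read-out basis = GFP/RFP fluorescence ratio | controls = DMSO and RFP-L50D-GFP cell wells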
TMEM16A reconf – TMEM16A chloride channel inhibitors, confirmation, cell-based, re-confirmation. shares compounds with ANO1 block. HEK293 TMEM16A/YFP-H148Q, iodide quench fluorescence; ionomycin added to raise cell calcium. inhibition, % at 10 µM. 2,300 compounds, 39% hits;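 active = mean duplicate percent inhibition, scaled so buffer wells are 0 and the reference blocker 100, over three buffer SD above buffer mean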
TMEM16A Ca cntr – calcium mobilization in TMEM16A/YFP HEK293 cells, confirmation, counter-screen for TMEM16A inhibitor project. shares compounds with ANO1 block. Fluo4 calcium mobilization. calcium response (% of ionomycin), % at 10 µM. 2,300 compounds, 2% hits;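 active = duplicate-averaged calcium signal over 20% of the ionomycin maximum, relative to buffer baseline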;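 note: each well's signal is peak minus trough fluorescence divided by its pre-addition baseline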
YFP-HEK293 quench – iodide YFP quench changes in parental YFP-HEK293, counter-screen for TMEM16A inhibitor project, cell-based. shares compounds with ANO1 block. ionomycin. YFP ratio F(max-min)/F0 at 10 µM. 2,300 tested, under 10 active;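 active = yellow fluorescent protein signal ratio exceeding the buffer control mean by over 5 SD of those controls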;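 note: ratio is mean of duplicate wells from kinetic YFP trace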
ClC-1 inh – ClC-1 chloride channel inhibition, selectivity assay for TMEM16A inhibitor project, cell-based, voltage-dependent ClC-1. shares compounds with ANO1 block. CHO ClC-1-YFP, iodide influx fluorescence quench; iodide control reads 0, buffer control 100. ratio percent, % at 10 µM. 2,300 tested, under 10 active. AID 652236, 2013;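 active = duplicate-mean ratio percent above the mean of iodide-only control wells, which defines zero, plus 5 of their SD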;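 note: higher percent means stronger block of ClC-1 iodide influx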
A number is an active result; – = inactive; · = no result shown. A selection: hits, their analogues and other compounds. The true share with any hit is near 1.3%.

SMILES	TMEM16A act	DAGLB inh	ANO1 block	MT1-MMP act inh	TMEM16A reconf	TMEM16A Ca cntr	YFP-HEK293 quench	ClC-1 inh
CC(C)(C)S(=O)(=O)N1C[C@H]2CC/C=C\C/C=C\2[C@@H]1CCO	·	–	·	–	·	·	·	·
COc1ccc(CCN2C(=O)CSC2=Nc2ccc(C(C)C)cc2)cc1OC	–	·	100	–	53%	–	–	–
CCc1ccc(-c2nc(CSCC(=O)NC3CC3)c(C)o2)cc1	–	–	–	–	·	·	·	·
CC(=O)c1ccc(OCCCC(=O)N2CCN(S(=O)(=O)c3ccc(C(C)C)cc3)CC2)cc1	–	–	25	–	–	–	–	–
CCCSc1nsc(NC(=O)Nc2ccc(F)cc2F)n1	–	–	100	–	66%	–	–	–
COc1cccc(C(=O)Nc2cccc(-c3nnc(-c4ccco4)o3)c2)c1	–	–	25	–	23.0%	–	–	–
O=c1[nH]c2cc3ccccc3cc2nc1-c1nnnn1C1CCCC1	·	·	·	–	·	·	·	·
O=C(Nc1nc(-c2ccccc2)cs1)c1ccccc1NS(=O)(=O)c1ccc(F)cc1	–	–	100	–	78.0%	–	–	–
CC(C)CN1CCC(=O)N([C@H](COc2ccccc2)c2ccccc2)CC1	–	–	–	–	·	·	·	·
Cc1cc(Cl)c(S(=O)(=O)N2CCCC2)cc1OCC(=O)NC1CCCCC1	–	–	100	–	22.0%	–	–	–
O=C(O)c1cccc2c1C(=O)c1ccc(N3CCN(Cc4ccc5c(c4)OCO5)CC3)cc1S2(=O)=O	·	–	·	–	·	·	·	·
CC(C)n1c(-c2ccc(C(C)(C)C)cc2)n[nH]c1=S	–	–	100	–	–	–	–	–
CCOC(=O)C1CCN(c2c(NCCN3CCCCC3C)c(=O)c2=O)CC1 (stereo not given)	–	–	100	–	–	–	–	–
O=C(Nc1nc(-c2ccc(Cl)s2)cs1)c1cccs1	–	–	25	–	–	–	–	–
Cc1ccc(S(=O)(=O)N2CCC(=O)N(C(COCc3ccccc3)Cc3ccccc3)CC2)cc1 (stereo not given)	–	–	–	–	·	·	·	·
NC1=NC[C@H](Cc2ccc(O)cc2)N1CCCCC1CCCCC1	–	–	–	–	·	·	·	·
CN(C)CCNc1ncnc2c1ncn2[C@H]1CN(Cc2ccc(-c3ccccc3)cc2)C[C@@H](CO)O1	·	·	·	–	·	·	·	·
O=C(CSc1nnc(CNc2ccc(F)cc2)n1Cc1ccco1)N1CCCC1	–	–	25	–	–	–	–	–
CCc1ccc(-c2nc(CSCC(=O)N3CCN(c4ncccn4)CC3)c(C)o2)cc1	–	–	25	–	–	–	–	–
COc1ccccc1NS(=O)(=O)c1ccc(C(=O)NCCCN2CCCC2=O)cc1	–	–	·	–	·	·	·	·
COc1ccc(-c2csc(Nc3cc(C)ccn3)n2)cc1OC	–	–	25	–	24%	–	–	–
CCNc1nc(-c2sc(NC(=O)C(C)(C)C)nc2C)c(-n2cc(-c3ccccc3)nn2)s1	·	·	·	–	·	·	·	·
CCN(CC)S(=O)(=O)c1ccc(Cl)c(NC(=O)COC(=O)c2ccc(O)cc2)c1	–	–	25	–	45%	–	–	–
